Data set [1] in a line: Toxicity in BALB/c athymic nu/nu mouse xenografted with human NCI-H1975 cells assessed as mouse death at 200 mg/kg, iv administered once a week for 3 weeks. In kind it is organism-based. The settings on record: in vivo, 504 h. A digest of the protocol:
(§1)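 Athymic BALB/c-nu/nude mice bearing NCI-H1975 human lung carcinoma xenografts, n = 6 per group. Compounds were given i.v. at 200 mg/kg once weekly for three weeks. Deaths and body weight loss were recorded. Tumor growth inhibition was calculated from mean treated versus mean control tumor volumes.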

Data set [2] has as its target T1, Heat shock protein HSP90 (Homo sapiens, UniProt P07900+P08238). Nature of the data set: Inhibition of HSP90 ATPase activity (unknown origin). In kind it is protein assay.
For data set [3], the target named is T1, Heat shock protein HSP90. Put plainly: Inhibition of HSP90 (unknown origin) assessed as HER2 degradation by cell-based assay.
Data set [4] has as its system A2780. Put plainly: Cytotoxicity against human A2780 cells assessed as cell growth inhibition. In kind it is functional, cell-based.
The test system of data set [5] is HCT-116. Nature of the data set: Cytotoxicity against human HCT116 cells assessed as cell growth inhibition. In kind it is functional, cell-based.
Data set [6] deals with A2780. Put plainly: Antitumor activity against human A2780 cells xenografted in BALB/c nu/nu mouse assessed as tumor growth inhibition at 50 mg/kg, iv administered 3 times a week for 2 weeks starting from 5 to 6 days post tumor inoculation relative to control. In kind it is functional. The settings on record: read-out: TGI. A digest of the protocol: (§2)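 Human A2780 ovarian adenocarcinoma cells were cultured and implanted into BALB/c-nu/nude mice, n = 6 per group. Tumor size and volume were measured 5 or 6 days later. Compounds were suspended in 1% carboxymethyl cellulose and given intravenously. Deaths and body weight were monitored. Tumor growth inhibition = [1 − (mean treated tumor volume)/(mean control tumor volume)] × 100%.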

The test system of data set [7] is NCI-H1975. Put plainly: Antitumor activity against human NCI-H1975 cells xenografted in BALB/c athymic nu/nu mouse assessed as tumor growth inhibition at 200 mg/kg, iv administered once a week for 3 weeks relative to control. The settings on record: 504 h, read-out: TGI. In kind it is functional. A digest of the protocol:
as §1

Data set [8] can be described thus: Toxicity in BALB/c nu/nu mouse xenografted with human A2780 cells assessed as mouse death at 50 mg/kg, iv administered 3 times a week for 2 weeks starting from 5 to 6 days post tumor inoculation. In kind it is organism-based. Conditions: in vivo. A digest of the protocol: as §2
A short description of data set [9]: Toxicity in BALB/c nu/nu mouse xenografted with human A2780 cells assessed as effect on body weight at 50 mg/kg, iv administered 3 times a week for 2 weeks starting from 5 to 6 days post tumor inoculation. In kind it is organism-based. The settings on record: in vivo. A digest of the protocol:
as §2

Data set [10] can be described thus: Toxicity in BALB/c athymic nu/nu mouse xenografted with human NCI-H1975 cells assessed as effect on body weight at 200 mg/kg, iv administered once a week for 3 weeks. In kind it is organism-based. The settings on record: in vivo, 504 h. A digest of the protocol: as §1
Data set [11] concerns A2780. Nature of the data set: Antitumor activity against human A2780 cells xenografted in BALB/c nu/nu mouse assessed as tumor growth inhibition at 50 mg/kg, iv administered 3 times a week for 3 weeks starting from 5 to 6 days post tumor inoculation relative to control. In kind it is functional. The settings on record: read-out: TGI. A digest of the protocol: as §2
Data set [12] can be described thus: Toxicity in BALB/c nu/nu mouse xenografted with human A2780 cells assessed as mouse death at 50 mg/kg, iv administered 3 times a week for 3 weeks starting from 5 to 6 days post tumor inoculation. The settings on record: in vivo. In kind it is organism-based. A digest of the protocol: as §2
Data set [13] is described as follows: Toxicity in BALB/c nu/nu mouse xenografted with human A2780 cells assessed as effect on body weight at 50 mg/kg, iv administered 3 times a week for 3 weeks starting from 5 to 6 days post tumor inoculation. In kind it is organism-based. The settings on record: in vivo. A digest of the protocol: as §2
A short description of data set [14]: Toxicity in BALB/c athymic nu/nu mouse xenografted with human NCI-H1975 cells assessed as mouse death at 150 mg/kg, iv administered once a week for 3 weeks. In kind it is organism-based. Conditions: in vivo, 504 h.
In data set [15] the test system is NCI-H1975. Put plainly: Antitumor activity against human NCI-H1975 cells xenografted in BALB/c athymic nu/nu mouse assessed as tumor growth inhibition at 150 mg/kg, iv administered once a week for 3 weeks relative to control. The settings on record: 504 h, read-out: TGI.
Data set [16] is described as follows: Toxicity in BALB/c athymic nu/nu mouse xenografted with human NCI-H1975 cells assessed as effect on body weight at 150 mg/kg, iv administered once a week for 3 weeks. In kind it is organism-based. The settings on record: in vivo, 504 h.

The structures appear in SMILES notation.

The record followed here is ChEMBL document CHEMBL4627371, “Discovery of novel heat shock protein (Hsp90) inhibitors based on luminespib with potent antitumor activity” (Bioorg Med Chem Lett, 2020).

With `CCNC(=O)c1noc(-c2cc(C(C)C)c(O)cc2O)c1-c1cn[nH]c1`, the Activity entry in data set [1], in data set [8], in data set [9] and in [10] was “Non-Toxic” in each case. Also, the half-inhibitory concentration (IC50) stood at 0.469 µM in data set [2], 0.013 µM in data set [3], 0.038 µM in [4] and 0.043 µM in data set [5]. Further, the inhibition in vivo at 50 mg/kg in data set [6] is 47.6%. Also, in data set [7], the inhibition in vivo at 200 mg/kg was determined as 55.4%.

Consider `CCNC(=O)c1noc(-c2cc(C(C)C)c(O)cc2O)c1-c1cc(CO)no1`, for which the Activity result in data set [1], in [12], in data set [13] and in data set [10] was “Non-Toxic” each time. Moreover, the IC50 in data set [2] worked out at 0.279 µM; in data set [3], 0.042 µM; in [4] it was 0.005 µM; in [5], 0.013 µM. Moreover, in data set [11], the inhibition in vivo at 50 mg/kg is 47%. Also, the inhibition in vivo at 200 mg/kg in data set [7] is 50.9%.

For `CCNC(=O)c1cc(-c2c(C(=O)NCC)noc2-c2cc(C(C)C)c(O)cc2O)on1`, the Activity entry in data set [1], in data set [12], in data set [13] and in data set [10] was “Non-Toxic” each time. Also, the half-maximal inhibitory concentration (IC50) in data set [2] was determined as 0.284 µM; in data set [3], 0.028 µM; in data set [4] it was 0.043 µM; in data set [5], 0.014 µM. Further, in data set [11], the inhibition in vivo at 50 mg/kg came to 52%. Besides, the inhibition in vivo at 200 mg/kg in data set [7] was found to be 44%.

With `CCNC(=O)c1noc(-c2cc(C(C)C)c(O)cc2O)c1-c1ccc(CN2CCOCC2)cc1` [LUMINESPIB], the Activity result in data set [14], in [12], in [13] and in data set [16] was “Non-Toxic” each time. Further, the IC50 came out at 0.006 µM in data set [4] and 0.02 µM in data set [5]. Further, the inhibition in vivo at 50 mg/kg in data set [11] was found to be 48%. Also, the inhibition in vivo at 150 mg/kg in data set [15] stood at 43.5%.
